Reference: ChEMBL document CHEMBL4251654, “Structure-based design of human immuno- and constitutive proteasomes inhibitors” (Eur J Med Chem, 2018)
Calls of active or inactive are those of the source. No cut-off for these calls is given here.

Assays:
PC-3 = assay: Cytotoxicity against human PC3 cells assessed as reduction in cell viability after 48 hrs by Hoechst 33342 staining based HCS assay; type: functional; conditions: Homo sapiens, PC-3, 48 h; read-out: EC50
Outline: (§1)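 Cells were grown at 37 °C, 5% CO2 in medium with 10% FBS, 1% penicillin-streptomycin, 2 mM glutamine: DMEM for HuH7, MDA-MB-231 and fibroblasts, EMEM for Caco2, McCoy's for HCT116, RPMI for PC3 and NCI-H727. 4000 cells/well were seeded and dosed 24 h later at 0.1-25 μM final, from DMSO stocks. After 48 h they were fixed in ethanol/acetic acid and Hoechst-stained nuclei were counted by imaging. Survival is relative to DMSO. EC50 came from dose-response curves.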

MCF7 = assay: Cytotoxicity against human MCF7 cells assessed as reduction in cell viability after 48 hrs by Hoechst 33342 staining based HCS assay; type: functional; conditions: Homo sapiens, MCF7, 48 h; read-out: EC50
Huh-7 = assay: Cytotoxicity against human HuH7 cells assessed as reduction in cell viability after 48 hrs by Hoechst 33342 staining based HCS assay; type: functional; conditions: Homo sapiens, Huh-7, 48 h; read-out: EC50; outline: as §1
Fibroblast = assay: Cytotoxicity against human fibroblasts assessed as reduction in cell viability after 48 hrs by Hoechst 33342 staining based HCS assay; outline: as §1
HCT-116 = assay: Cytotoxicity against human HCT116 cells assessed as reduction in cell viability after 48 hrs by Hoechst 33342 staining based HCS assay; type: functional; conditions: Homo sapiens, HCT-116, 48 h; read-out: EC50; outline: as §1
[1] = molecular target: T1, Proteasome subunit beta type-9 (Homo sapiens) (UniProt P28065); assay: Inhibition of human 20S immunoproteasome beta-1 at 50 uM using Ac-PAL-AMC as substrate incubated for 15 mins measured for 45 mins by fluorescence assay relative to control
T1 sequence (whole entry): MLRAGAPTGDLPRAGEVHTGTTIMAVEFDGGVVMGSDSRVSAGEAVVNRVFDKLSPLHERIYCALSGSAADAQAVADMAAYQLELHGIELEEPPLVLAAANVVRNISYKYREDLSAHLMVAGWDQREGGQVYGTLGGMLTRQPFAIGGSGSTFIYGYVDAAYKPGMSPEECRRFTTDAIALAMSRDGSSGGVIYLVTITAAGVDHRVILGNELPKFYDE
Outline: (§2)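 Human 20S immunoproteasome (0.3 nM) was given 15 min with compound (0.001-50 μM) in pH 8 buffer of 20 mM Tris-HCl, 10% glycerol, 0.01% SDS, 2% DMSO. Ac-PAL-AMC at 50 μM was the substrate. Fluorescence (ex 360/em 460 nm) was followed 45 min at 37 °C relative to control.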

[2] = molecular target: Proteasome Macropain subunit (Homo sapiens) (UniProt P49721); assay: Inhibition of human 20S constitutive proteasome beta-2 at 50 uM using BocLRR-AMC as substrate incubated for 15 mins measured for 45 mins by fluorescence assay relative to control
Outline: (§3)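 Purified human 20S proteasome (cCP or iCP), 0.3 nM, preincubated 15 min with compound (0.001-50 μM) in pH 8 buffer of 20 mM Tris-HCl, 10% glycerol, 0.005% Triton X-100, 2% DMSO. Then Boc-LRR-AMC at 50 μM was added. AMC fluorescence (ex 360/em 460 nm) was followed 45 min at 37 °C. Activity is relative to an untreated control.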

NCI-H727 = assay: Cytotoxicity against human NCI-H727 cells assessed as reduction in cell viability after 48 hrs by Hoechst 33342 staining based HCS assay; type: functional; conditions: Homo sapiens, NCI-H727, 48 h; read-out: EC50; outline: as §1
MDA-MB-231 = assay: Cytotoxicity against human MDA-MB-231 cells assessed as reduction in cell viability after 48 hrs by Hoechst 33342 staining based HCS assay; type: functional; conditions: Homo sapiens, MDA-MB-231, 48 h; read-out: EC50; outline: as §1
[3] = molecular target: T2, Proteasome component C5 (Homo sapiens) (UniProt P20618); assay: Inhibition of human 20S constitutive proteasome beta-1 at 50 uM using Z-LLE-betaNA as substrate incubated for 15 mins measured for 45 mins by fluorescence assay relative to control
T2 sequence (whole entry): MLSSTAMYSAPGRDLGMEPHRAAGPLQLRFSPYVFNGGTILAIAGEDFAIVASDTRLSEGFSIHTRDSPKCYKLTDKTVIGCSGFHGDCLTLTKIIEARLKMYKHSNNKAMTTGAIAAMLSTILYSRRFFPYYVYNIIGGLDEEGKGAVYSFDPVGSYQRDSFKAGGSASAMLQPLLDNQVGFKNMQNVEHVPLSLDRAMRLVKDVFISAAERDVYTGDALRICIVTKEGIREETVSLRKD
Outline: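 Human 20S constitutive proteasome, 0.3 nM, was preincubated 15 min with compound (0.001-50 μM) in pH 8 Tris-HCl 20 mM, 10% glycerol, 0.01% SDS, 2% DMSO. Z-LLE-βNA at 50 μM was added. βNA fluorescence (ex 340/em 404 nm) was monitored 45 min at 37 °C against an untreated control.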

[4] = molecular target: T3, Proteasome Macropain subunit MB1 (Homo sapiens) (UniProt P28074); assay: Inhibition of human 20S constitutive proteasome beta-5 at 50 uM using Suc-LLVY-AMC as substrate incubated for 15 mins measured for 45 mins by fluorescence assay relative to control
T3 sequence (whole entry): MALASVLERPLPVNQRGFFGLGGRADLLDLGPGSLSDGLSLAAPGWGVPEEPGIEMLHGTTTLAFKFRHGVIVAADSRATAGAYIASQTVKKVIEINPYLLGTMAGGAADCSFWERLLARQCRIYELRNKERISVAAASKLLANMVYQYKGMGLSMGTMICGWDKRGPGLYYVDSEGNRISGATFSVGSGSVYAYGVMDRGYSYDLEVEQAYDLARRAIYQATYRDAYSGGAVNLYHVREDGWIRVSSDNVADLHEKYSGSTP
Outline: (§4)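 Human 20S cCP or iCP (0.3 nM) was exposed to compound (0.001-50 μM) for 15 min in pH 8 buffer of 20 mM Tris-HCl, 10% glycerol, 0.01% SDS, 2% DMSO. Suc-LLVY-AMC at 20 μM followed. Fluorescence (ex 360/em 460 nm) was read 45 min at 37 °C versus untreated enzyme.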

[5] = molecular target: T4, Proteasome subunit beta type-8 (Homo sapiens) (UniProt P28062); assay: Inhibition of human 20S immunoproteasome beta-5 at 50 uM using Suc-LLVY-AMC as substrate incubated for 15 mins measured for 45 mins by fluorescence assay relative to control; outline: as §4
T4 sequence (whole entry): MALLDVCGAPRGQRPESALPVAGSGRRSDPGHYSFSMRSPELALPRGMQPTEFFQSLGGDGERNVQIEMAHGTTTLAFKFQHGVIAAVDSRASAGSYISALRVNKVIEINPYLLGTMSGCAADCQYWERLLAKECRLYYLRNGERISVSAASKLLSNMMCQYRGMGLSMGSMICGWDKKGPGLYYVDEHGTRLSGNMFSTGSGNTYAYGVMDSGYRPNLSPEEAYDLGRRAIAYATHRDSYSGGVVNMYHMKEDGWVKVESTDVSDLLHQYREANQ

Caco-2 = assay: Cytotoxicity against human Caco2 cells assessed as reduction in cell viability after 48 hrs by Hoechst 33342 staining based HCS assay; type: functional; conditions: Homo sapiens, Caco-2, 48 h; read-out: EC50; outline: as §1
[6] = molecular target: T5, Proteasome subunit beta type-10 (Homo sapiens) (UniProt P40306); assay: Inhibition of human 20S immunoproteasome beta-2 at 50 uM using BocLRR-AMC as substrate incubated for 15 mins measured for 45 mins by fluorescence assay relative to control
T5 sequence (whole entry): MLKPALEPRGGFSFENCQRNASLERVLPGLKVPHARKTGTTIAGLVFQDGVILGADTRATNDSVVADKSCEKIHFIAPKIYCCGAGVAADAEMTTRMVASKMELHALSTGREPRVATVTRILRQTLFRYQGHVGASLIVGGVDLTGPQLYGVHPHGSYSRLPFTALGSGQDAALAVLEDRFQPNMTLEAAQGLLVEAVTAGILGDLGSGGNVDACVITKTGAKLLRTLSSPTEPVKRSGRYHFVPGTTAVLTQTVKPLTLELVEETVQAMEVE

[7] = tested on: 20S proteasome β5 (Homo sapiens); assay: Inhibition of human 20S constitutive proteasome beta-5 at 50 uM
[8] = tested on: 20S immunoproteasome β5i (Homo sapiens); assay: Inhibition of human 20S immunoproteasome beta-5 at 50 uM
[9] = molecular target: T5, Proteasome subunit beta type-10 (Homo sapiens); assay: Activation of human 20S immunoproteasome beta-2 at 50 uM using BocLRR-AMC as substrate incubated for 15 mins measured for 45 mins by fluorescence assay relative to control; outline: as §3
[10] = molecular target: T6, Proteasome subunit beta type-8 (Homo sapiens, UniProt P28062); assay: Inhibition of human 20S immunoproteasome beta-5 using Suc-LLVY-AMC as substrate incubated for 15 mins measured for 45 mins by fluorescence assay; outline: as §4
T6 sequence (P28062 whole entry): T4 sequence (whole entry)

[11] = molecular target: T7, Proteasome Macropain subunit MB1 (Homo sapiens, UniProt P28074); assay: Inhibition of human 20S constitutive proteasome beta-5 using Suc-LLVY-AMC as substrate incubated for 15 mins measured for 45 mins by fluorescence assay; outline: as §4
T7 sequence (P28074 whole entry): T3 sequence (whole entry)

[12] = molecular target: T8, Proteasome subunit beta type-9 (Homo sapiens, UniProt P28065); assay: Inhibition of human 20S immunoproteasome beta-1 using Ac-PAL-AMC as substrate incubated for 15 mins measured for 45 mins by fluorescence assay; outline: as §2
T8 sequence (P28065 whole entry): T1 sequence (whole entry)

[13] = molecular target: T9, Proteasome subunit beta type-10 (Homo sapiens, UniProt P40306); assay: Inhibition of human 20S immunoproteasome beta-2 using BocLRR-AMC as substrate incubated for 15 mins measured for 45 mins by fluorescence assay
T9 sequence (P40306 whole entry): T5 sequence (whole entry)

[14] = tested on: 20S proteasome β5 (Homo sapiens); assay: Inhibition of human 20S constitutive proteasome beta-5
[15] = tested on: 20S immunoproteasome β5i (Homo sapiens); assay: Inhibition of human 20S immunoproteasome beta-5

Proteasome Macropain subunit (Homo sapiens), sequence (P49721 whole entry): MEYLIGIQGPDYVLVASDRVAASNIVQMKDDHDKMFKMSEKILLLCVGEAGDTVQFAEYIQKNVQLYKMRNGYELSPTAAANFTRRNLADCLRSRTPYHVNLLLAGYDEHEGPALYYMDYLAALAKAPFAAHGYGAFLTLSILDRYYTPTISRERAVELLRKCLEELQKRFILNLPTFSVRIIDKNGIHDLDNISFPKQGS

Row | Structure (SMILES) | inhibition [1] [%] | inhibition [2] | inhibition [3] | inhibition [4] [%] | inhibition [5] [%] | inhibition [6] [%] | fold change (FC) [9] | IC50 [10] [µM] | IC50 [11] [µM] | IC50 [12] [µM] | IC50 [13] [µM] | IC50 [14] [µM] | IC50 [15] [µM] | further results
1 | COc1ccc(C[C@H](NC(=O)[C@H](C)NC(=O)CN2CCOCC2)C(=O)N[C@@H](Cc2ccccc2)C(=O)[C@@]2(C)CO2)cc1 | > 85 | > 85% | > 85% | > 85 | > 85 |  |  |  |  |  |  |  |  | EC50 (PC-3): 0.33 µM; EC50 (MCF7): 0.26 µM; EC50 (Huh-7): 0.39 µM; EC50 (Fibroblast): 0.16 µM; EC50 (HCT-116): 0.11 µM; EC50 (NCI-H727): 0.3 µM; EC50 (MDA-MB-231): 0.27 µM; EC50 (Caco-2): 1.3 µM
2 | CNC(=O)[C@H](C[C@@]1(O)C(=O)Nc2ccccc21)NC(=O)[C@H](C)NC(=O)[C@H](Cc1ccc(OCc2ccccc2)cc1)NC(=O)OC(C)(C)C | 10 | 13% | inactive |  |  | 19 |  |  |  |  |  |  |  | inhibition [7]: inactive; inhibition [8]: 8%
3 | C[C@H](NC(=O)[C@H](Cc1ccc(O)cc1)NC(=O)OC(C)(C)C)C(=O)N[C@@H](C[C@]1(O)C(=O)Nc2ccccc21)C(=O)NCc1ccccc1 | 12 | 19% | inactive |  |  | 10 |  |  |  |  |  | 32 | 34 | 
4 | C[C@H](NC(=O)[C@@H](N)Cc1ccc(OCc2ccccc2)cc1)C(=O)N[C@@H](C[C@]1(O)C(=O)Nc2ccccc21)C(=O)NCc1ccccc1 | > 85 | > 85% | > 85% |  |  | > 85 |  |  |  | 21.5 | 27.2 | 10.7 | 13 | 
5 | CC(C)(C)OC(=O)NCCCC[C@H](NC(=O)[C@H](Cc1ccc(OCc2ccccc2)cc1)NC(=O)OC(C)(C)C)C(=O)N[C@@H](C[C@]1(O)C(=O)Nc2ccccc21)C(=O)NCc1ccccc1 | > 85 | inactive | 15% | > 85 | > 85 |  | 1.3 | 25.1 | 22 | 59 |  |  |  | 

Now from value to molecule, other results behind:

Row | inhibition [1] [%] | inhibition [2] | inhibition [3] | inhibition [4] [%] | inhibition [5] [%] | inhibition [6] [%] | fold change (FC) [9] | IC50 [10] [µM] | IC50 [11] [µM] | IC50 [12] [µM] | IC50 [13] [µM] | IC50 [14] [µM] | IC50 [15] [µM] | Structure (SMILES) | further results
6 | > 85 | inactive | 37% | > 85 | > 85 |  | 1.3 | 17.1 | 10 |  |  |  |  | CC(C)c1ccc(CNC(=O)[C@H](C[C@]2(O)C(=O)Nc3ccccc32)NC(=O)[C@H](C)NC(=O)[C@H](Cc2ccc(OCc3ccccc3)cc2)NC(=O)OC(C)(C)C)cc1 | 
7 | > 85 | inactive | > 85% | > 85 | > 85 |  | 1.5 | 19.7 | 28.7 | 13 |  |  |  | C[C@H](NC(=O)[C@H](Cc1ccc(OCc2ccccc2)cc1)NC(=O)OC(C)(C)C)C(=O)N[C@@H](C[C@]1(O)C(=O)Nc2ccccc21)C(=O)NCc1ccc(-c2ccccc2)cc1 | 
8 | > 85 | inactive | > 85% |  |  | > 85 |  |  |  | 10.6 | 34 | 7 | 7.3 | C[C@H](NC(=O)[C@H](Cc1ccc(OCc2ccccc2)cc1)NC(=O)OC(C)(C)C)C(=O)N[C@@H](C[C@@]1(O)C(=O)Nc2ccccc21)C(=O)NCc1ccccc1 | 
9 | 13 | 36% | 20% |  |  | > 85 |  |  |  |  | 79 |  |  | CNC(=O)[C@H](C[C@]1(O)C(=O)Nc2ccccc21)NC(=O)[C@H](C)NC(=O)[C@H](Cc1ccc(OCc2ccccc2)cc1)NC(=O)OC(C)(C)C | inhibition [8]: 24%
